Laboratory results taken from ChEMBL document CHEMBL1136314, “Biphenyl-based analogues of thiolactomycin, active against Mycobacterium tuberculosis mtFabH fatty acid condensing enzyme” (Bioorg Med Chem Lett, 2003).

biological target: T1, Mycobacterial beta-ketoacyl-[acyl-carrier-protein] synthase III (Mycobacterium tuberculosis, UniProt P9WNG3); experiment: In vitro inhibitory activity against the recombinant Mycobacterium tuberculosis Beta-ketoacyl-ACP synthase III mtFabH condensing enzyme.; design: species or system H37Rv
T1 sequence (P9WNG3 whole entry): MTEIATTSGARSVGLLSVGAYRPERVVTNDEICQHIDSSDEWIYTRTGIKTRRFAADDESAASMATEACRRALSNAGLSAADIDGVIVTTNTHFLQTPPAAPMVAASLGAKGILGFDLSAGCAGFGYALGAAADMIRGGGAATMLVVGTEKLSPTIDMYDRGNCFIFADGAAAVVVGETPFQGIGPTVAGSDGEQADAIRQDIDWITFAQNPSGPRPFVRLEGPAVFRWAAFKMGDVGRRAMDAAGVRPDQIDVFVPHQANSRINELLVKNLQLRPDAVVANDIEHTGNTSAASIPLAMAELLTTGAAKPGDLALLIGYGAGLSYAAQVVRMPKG
Outline: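 Direct end-point scintillation proximity assay with E. coli-expressed recombinant mtFabH (1.0 nM), biotinylated malonyl-ecACP, and myristoyl-CoA in 100 mM sodium phosphate with 0.01% CHAPS and 1 mM DTT. Compounds in DMSO were tested from 500 down to 0.98. After a 5-min 30 °C preincubation, [3H]myristoyl-CoA was added and reacted 20 min at 30 °C. Ethanol quench, streptavidin beads, bead-bound radioactivity counted, IC50 derived.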

With CC1=C(O)C(C)(Cc2cc(F)cc(F)c2)SC1=O (configuration not stated) as the compound, how does the IC50 read?
Its IC50 is 263 µM.

For CC1=C(O)C(C)(Cc2ccc(-c3ccc(CO)cc3)cc2)SC1=O (configuration not stated), which IC50 is on record?
Its IC50 is 19 µM.

How did the IC50 turn out when CC1=C(O)C(C)(Cc2ccc(-c3ccc(C=O)cc3)cc2)SC1=O (configuration not stated) was run?
Its IC50 is 29 µM.

For COc1cccc(CC2(C)SC(O)=C(C)C2=O)c1 (configuration not stated), which IC50 is on record?
Its IC50 is over 500 µM.

Which IC50 does the source give for CC1=C(O)C(C)(Cc2ccc(-c3ccc(C(C)(C)C)cc3)cc2)SC1=O (configuration not stated) here?
The IC50 was 25 µM.

CC1=C(O)C(C)(Cc2ccc(-c3ccc(C)cc3)cc2)SC1=O (configuration not stated) was tested. Which IC50 did it give?
The IC50 was 52 µM.

For CC1=C(O)C(C)(Cc2ccccc2)SC1=O (configuration not stated), which IC50 is on record?
Its IC50 is over 250 µM.

How did the IC50 turn out when CC1=C(O)C(C)(Cc2ccc(I)cc2)SC1=O (configuration not stated) was run?
Its IC50 is 153 µM.

How did the IC50 turn out when CC(=O)Nc1cccc(-c2ccc(CC3(C)SC(O)=C(C)C3=O)cc2)c1 (configuration not stated) was run?
Its IC50 is 119 µM.

CC1=C(O)C(C)(Cc2ccc(-c3ccc(COCc4ccccc4)cc3)cc2)SC1=O (configuration not stated) was tested. Which IC50 did it give?
Its IC50 is 17 µM.

Which IC50 does the source give for CC1=C(O)C(C)(Cc2ccc(F)cc2F)SC1=O (configuration not stated) here?
The IC50 was 246 µM.

How did the IC50 turn out when CC1=C(O)C(C)(Cc2cccc(Oc3ccccc3)c2)SC1=O (configuration not stated) was run?
The IC50 was 52 µM.

For CC1=C(O)C(C)(Cc2cccc(-c3ccccc3)c2)SC1=O (configuration not stated), which IC50 is on record?
Its IC50 is 215 µM.

COc1ccc(CC2(C)SC(O)=C(C)C2=O)cc1 (configuration not stated) was tested. Which IC50 did it give?
The IC50 was 155 µM.

With CC1=C(O)C(C)(Cc2ccc(C(C)(C)C)cc2)SC1=O (configuration not stated) as the compound, how does the IC50 read?
The IC50 was 43 µM.

With CC1=C(O)C(C)(Cc2ccc(-c3ccccc3)cc2)SC1=O (configuration not stated) as the compound, how does the IC50 read?
Its IC50 is 51 µM.

How did the IC50 turn out when CC1=C(O)C(C)(Cc2ccc(C)cc2)SC1=O (configuration not stated) was run?
The IC50 was 112 µM.
